Experimental data as given in PubChem BioAssay AID493195 (Broad Institute, 2011).
Values joined by “and” are separate entries in the source; they are usually repeats but may differ in a detail not shown here. Equal values may be shown once. Active and inactive are the calls of the source.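 How the source made its calls: active means fitted dose curve reaching 40% activation within the tested dose range; inconclusive means no clear call, values can overlap the other calls; inactive means the rest, or activity opposite the expected rise.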

Tests used:
[1] = tested on: U2OS HRE-luciferase reporter, luminescence, HIF activation; assay: HIF pathway transcriptional activation – cell-based, luminescence, U2OS HRE-luc, dry powder, set 6, dose response (AID 493195)
Method in brief: (§1)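 Compound: 8-point threefold series, 7.5 mM top stock, pin-transferred | System: Human U2OS osteosarcoma cells stably carrying 3×HRE-luciferase reporter | Quantity: 6,000 cells per well | Measured by: Luciferase luminescence | Schedule: 24 h cell rest, then 24 h compound exposure, 37 °C, 21% O2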

[2] = as above; details: U2OS HRE-luciferase reporter, luminescence, HIF activation; at 38 µM (top of the series)
Method in brief: as §1

Row | Compound | AC40 [1] | activation [2]
1 | COc1cccc(CNc2nc(-c3ccccn3)nnc2-c2ccccc2)c1 | 2.43 µM | –
2 | COc1ccccc1N1CCN(Cc2ccc(O)c3ncccc23)CC1 | 33 µM | –
3 | OCC1CCN(Cc2ccc(O)c3ncccc23)CC1 | – | 44.4% (inactive)
4 | O=C(NCCN1CCOCC1)c1cc(-c2ccccc2)on1 | – | 20.9% (inactive)
5 | Cc1ccccc1CNc1nc(-c2ccccn2)nnc1-c1ccccc1 | 4.31 µM | –
6 | O=C(c1cc(-c2ccccc2)on1)N1CCc2cccnc21 | – | -0.142% (inactive)
7 | O=C(NCCCO)c1cc(-c2ccccc2)on1 | – | 16.3% (inactive)
8 | CN(C)CCNC(=O)c1cc(-c2ccccc2)on1 | – | 0.398% (inactive)
9 | Cc1cccc(Nc2nc(-c3ccccn3)nnc2-c2ccccc2)n1 | 11.2 µM | –
10 | O=C(Nc1cn2ccccc2n1)c1cc(-c2ccccc2)on1 | – | 0.943% (inactive)
11 | c1ccc(-c2nnc(-c3ccccn3)nc2Nc2cnc3ccccc3n2)cc1 | 7.11 µM | –
12 | c1ccc(-c2nnc(-c3ccccn3)nc2NCc2cccnc2)cc1 | 20.7 µM | –
13 | O=C(NCCCn1ccnc1)c1cc(-c2ccccc2)on1 | 26.5 µM | –
14 | Oc1ccc(CN2CCC(Cc3ccccc3)CC2)c2cccnc12 | 26.5 µM | –
15 | CC1CN(Cc2ccc(O)c3ncccc23)CC(C)O1 (stereo unspecified) | – | 2.48% (inactive)
16 | O=C(NCC1CC1)c1cc(-c2ccccc2)on1 | – | 19.6% (inactive)
17 | O=C(Nc1nc(-c2ccccc2)cs1)c1cc(-c2ccccc2)on1 | – | -0.156% (inactive)
18 | CN1CCN(C(=O)c2cc(-c3ccccc3)on2)CC1 | – | -0.469% (inactive)
19 | c1ccc(CCNc2nc(-c3ccccn3)nnc2-c2ccccc2)cc1 | 2.14 µM | –
20 | c1ccc(-c2ccc(CNc3nc(-c4ccccn4)nnc3-c3ccccc3)cc2)cc1 | 0.917 µM | –
21 | O=C(NC1CCc2ccccc2C1)c1cc(-c2ccccc2)on1 (stereo unspecified) | – | 1.01% (inactive)
22 | CC(C)(C)CCNc1nc(-c2ccccn2)nnc1-c1ccccc1 | 3.35 µM and 1.68 µM | –

Row | Compound | AC40 [1] | activation [2]
23 | O=C(c1cc(-c2ccccc2)on1)N1CCC(CO)CC1 | – | 0.347% (inactive)
24 | Cn1c(-c2ccccc2)cnc1NC(=O)c1cc(-c2ccccc2)on1 | – | -0.441% (inactive)
25 | C=CCNc1nc(-c2ccccn2)nnc1-c1ccccc1 | 6.56 µM | –
26 | Cc1ccccc1CNC(=O)c1cc(-c2ccccc2)on1 | – | -0.171% (inactive)
27 | O=C(Nc1ncc(-c2ccccc2)o1)c1cc(-c2ccccc2)on1 | – | -0.076% (inactive)
28 | O=C(Nc1cnc2ccccc2c1)c1cc(-c2ccccc2)on1 | – | 0.224% (inactive)
29 | Cn1c(-c2ccccc2)cnc1Nc1nc(-c2ccccn2)nnc1-c1ccccc1 | – | -1.62% (inactive)
30 | Cc1ccc(CNc2nc(-c3ccccn3)nnc2-c2ccccc2)cc1C | 1.48 µM | –
31 | Cc1ccc(Nc2nc(-c3ccccn3)nnc2-c2ccccc2)cn1 | 9.36 µM | –
32 | C[C@@H](Nc1nc(-c2ccccn2)nnc1-c1ccccc1)C1CCCCC1 | 4.3 µM | –
33 | c1ccc(-c2nnc(-c3ccccn3)nc2NCCc2ccccn2)cc1 | 10.1 µM | –
34 | OCCCNc1nc(-c2ccccn2)nnc1-c1ccccc1 | 16.7 µM | –
35 | O=C(Nc1ncc2ccccc2n1)c1cc(-c2ccccc2)on1 | – | 0.873% (inactive)
36 | Oc1ccc(CN2CCC3CCCCC3C2)c2cccnc12 (stereo unspecified) | 21.3 µM | –
37 | CN1CCN(c2nc(-c3ccccn3)nnc2-c2ccccc2)CC1 | 15.8 µM | –
38 | CC(C)(C)CCNC(=O)c1cc(-c2ccccc2)on1 | – | 9.01% (inactive)
39 | Clc1cccc(CNc2nc(-c3ccccn3)nnc2-c2ccccc2)c1 | 1.87 µM | –
40 | Cc1ccc(CNc2nc(-c3ccccn3)nnc2-c2ccccc2)cc1 | 2.72 µM | –
41 | N#CC1(c2ccccc2)CCN(Cc2ccc(O)c3ncccc23)CC1 | – | 7.8% (inactive)
42 | c1ccc(-c2nnc(-c3ccccn3)nc2Nc2nc3ccccc3s2)cc1 | 5.02 µM | –
43 | CC(Nc1nc(-c2ccccn2)nnc1-c1ccccc1)c1ccccc1 (stereo unspecified) | 2.53 µM | –
44 | c1ccc(-c2nnc(-c3ccccn3)nc2NCC2CCCCC2)cc1 | 4.15 µM | –

Row | Compound | AC40 [1] | activation [2]
45 | O=C(NCCCCO)c1cc(-c2ccccc2)on1 | 24.2 µM | –
46 | c1ccc(CNc2nc(-c3ccccn3)nnc2-c2ccccc2)cc1 | 5.43 µM | –
47 | c1ccc(-c2csc(Nc3nc(-c4ccccn4)nnc3-c3ccccc3)n2)cc1 | 24.6 µM | –
48 | Oc1ccc(CN2CCc3ccccc3C2)c2cccnc12 | 5.32 µM | 5.7% (inactive)
49 | CN(C)c1nc(-c2ccccn2)nnc1-c1ccccc1 | 10.5 µM | –
50 | COc1ccc(CNc2nc(-c3ccccn3)nnc2-c2ccccc2)cc1 | 2.51 µM | –
51 | CC(C)(C)c1ccc(CNc2nc(-c3ccccn3)nnc2-c2ccccc2)cc1 | 1.13 µM | –
52 | c1ccc(-c2nnc(-c3ccccn3)nc2N2CCC(N3CCOCC3)CC2)cc1 | 8.15 µM | –
53 | c1ccc(-c2nnc(-c3ccccn3)nc2N2CCC(C3CCCCC3)C2)cc1 (stereo unspecified) | 1.78 µM | –
54 | c1ccc(-c2nnc(-c3ccccn3)nc2NCc2ccccn2)cc1 | 18.5 µM | –
55 | CC(C)(C)OC(=O)N1CCN(Cc2ccc(O)c3ncccc23)CC1 | – | 9.74% (inactive)
56 | O=C(NCc1ccccc1)c1cc(-c2ccccc2)on1 | – | 1.19% (inactive)
57 | c1ccc(-c2cnc(Nc3nc(-c4ccccn4)nnc3-c3ccccc3)s2)cc1 | 31.4 µM | –
58 | CCCCNC(=O)c1cc(-c2ccccc2)on1 | 28.5 µM | –
59 | Oc1ccc(CNC2Cc3ccccc3C2)c2cccnc12 | 32.6 µM | –
60 | c1ccc(-c2nnc(-c3ccccn3)nc2N2CCC(c3ccccc3)C2)cc1 (stereo unspecified) | 1.54 µM | –
61 | Cc1ccc(CNC(=O)c2cc(-c3ccccc3)on2)cc1 | – | -0.243% (inactive)
62 | c1ccc(-c2cccc(CNc3nc(-c4ccccn4)nnc3-c3ccccc3)c2)cc1 | 1.27 µM | –
63 | O=C(NCC1CCCCC1)c1cc(-c2ccccc2)on1 | – | 1.39% (inactive)
64 | O=C(c1cc(-c2ccccc2)on1)N1CCC(N2CCCC2)CC1 | – | -0.666% (inactive)
65 | c1ccc(-c2nnc(-c3ccccn3)nc2NCCCN2CCOCC2)cc1 | 10.7 µM | –
66 | Cc1cccc(NC(=O)c2cc(-c3ccccc3)on2)n1 | – | -0.083% (inactive)

Row | Compound | AC40 [1] | activation [2]
67 | c1ccc(-c2nnc(-c3ccccn3)nc2N2CCN(c3ccncc3)CC2)cc1 | 7.78 µM | –
68 | c1ccc(-c2nnc(-c3ccccn3)nc2NCCN2CCOCC2)cc1 | 11.6 µM | –
69 | c1ccc(-c2nnc(-c3ccccn3)nc2NCC2CC2)cc1 | 7.2 µM | –
70 | C[C@H](Nc1nc(-c2ccccn2)nnc1-c1ccccc1)C1CCCCC1 | 2.23 µM | –
71 | O=C(c1cc(-c2ccccc2)on1)N1CCC(N2CCOCC2)CC1 | – | -0.46% (inactive)
72 | O=C(Nc1ccc2ccccc2n1)c1cc(-c2ccccc2)on1 | – | -0.178% (inactive)
73 | Oc1ccc(CNC2CCc3ccccc32)c2cccnc12 (stereo unspecified) | – | 15.9% (inactive)
74 | Cc1cccc(CNC(=O)c2cc(-c3ccccc3)on2)c1 | – | -0.241% (inactive)
75 | O=C(NCCN1CCCCC1)c1cc(-c2ccccc2)on1 | – | 0.598% (inactive)
76 | Cc1ccc(NC(=O)c2cc(-c3ccccc3)on2)cn1 | – | -0.191% (inactive)
77 | c1ccc(-c2nnc(Nc3nc(-c4ccccn4)nnc3-c3ccccc3)s2)cc1 | 4.75 µM | –
78 | OCC1CCN(c2nc(-c3ccccn3)nnc2-c2ccccc2)CC1 | 18.8 µM | –
79 | O=C(Nc1nnc(-c2ccccc2)s1)c1cc(-c2ccccc2)on1 | – | -0.274% (inactive)
80 | O=C(Nc1nc2ccccc2s1)c1cc(-c2ccccc2)on1 | – | 0.068% (inactive)
81 | c1ccc(-c2nnc(-c3ccccn3)nc2NCC2CCOCC2)cc1 | 18.3 µM | –
82 | Cc1cccc(CNc2nc(-c3ccccn3)nnc2-c2ccccc2)c1 | 3.83 µM | –
83 | O=C(c1cc(-c2ccccc2)on1)N1CCN(c2ccncc2)CC1 | – | -0.05% (inactive)
84 | O=C(NC1Cc2ccccc2C1)c1cc(-c2ccccc2)on1 | – | 0.84% (inactive)
85 | Cn1c(NC(=O)c2cc(-c3ccccc3)on2)nc2ccccc21 | – | -0.522% (inactive)
